Assay results reported in PubChem BioAssay AID651952 (The Scripps Research Institute Molecular Screening Center, 2012).
In all, about 2,400 compounds went through this assay and about 940 (39%) were called active. Only a sample is shown. Values without a mark were called inactive.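 How the source made its calls: active means inhibition above the plate's mean compound inhibition plus 3 SD, computed per plate (cut at about 22% in these data); inactive means the rest.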

Assay: inhibition of ATP-evoked calcium response in CHO-Ga16 cells, counter-screen for TAAR1 agonist project, cell-based, fluorescence (AID 651952);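 further: 0% = EC80 ATP with DMSO and 100% = DMSO wells without ATP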
Conditions: CHO-Ga16 ATP-induced calcium, Fluo-8 fluorescence; at 3 µM; active compounds read high
Summary of the method: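 replicates = triplicate wells per compound | material = CHO-Gα16 parent cell line without hTAAR1 | incubation = 17–24 h seeding, dye 75 min 37 °C, 30 min RT | measure = percent inhibition from peak-to-pre-ATP-basal fluorescence ratio, scaled between controls | signal = Fluo-8 fluorescence, Ex 470–495 nm, Em 515–575 nm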

Structure (SMILES)	inhibition
Clc1ccc2nc3c(c(-c4ccccc4)c2c1)CNCC3	0.28%
O=C1NC(=O)N(Cc2ccco2)C(=O)/C1=C\c1ccc(-c2ccc(F)cc2)o1	44% (active)
CC(Cc1ccccc1)NC=O (centres undefined)	11.2%
Cc1cccc(N2C(=O)NC(=O)/C(=C\c3cnn(-c4ccccc4)c3)C2=O)c1	40.6% (active)
NCC(O)c1ccc(O)cc1 (centres undefined)	3.87%
COc1ccc(Br)cc1CNCCc1cccc(Cl)c1	14.7%
c1ccc(CCNC2CCCCCC2)cc1	2.61%
CCC(=NCCc1ccccc1)c1c(O)n(C2CCCCC2)c(=O)[nH]c1=O	21.1%
CCCCC(=O)N/N=C/c1c(O)n(CC)c(=S)n(CC)c1=O	64.5% (active)
